The test system of data set [1] is PBL. The experiment in a line: Radioprotective activity in 2-Gy gamma irradiated human PBL assessed as binucleated cells with micronuclei at 3 uM treated for 2 to 19 hrs followed by compound washout measured after 72 hrs by cytochalasin-B-blocked micronucleus assay (reference value: 15.5 +/- 0.6%). Format: functional. In short, it runs like this: (§1)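 Venous blood from five healthy male volunteers was γ-irradiated at 2 Gy (0.45 Gy/min) at room temperature and cultured. Compounds (0.8−7.4 μM final) were added 2 to 19 h after irradiation, at 37 °C. Cultures were then rinsed and moved to fresh RPMI 1640 for 72 h. Cytokinesis-block micronucleus assay: ≥1000 binucleated cells scored per sample (Countryman–Heddle criteria). Controls were non-treated irradiated cultures; one-way ANOVA with Tukey test.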

In data set [2] the test system is PBL. Nature of the data set: Radioprotective activity in 2-Gy gamma irradiated human PBL assessed as incidence of micronuclei in 1000 binucleated cells at 3 uM treated for 2 to 19 hrs followed by compound washout measured after 72 hrs by cytochalasin-B-blocked micronucleus assay (reference value: 183 +/- 9.6). It counts as functional. In short, it runs like this:
as §1

In data set [3] the test system is PBL. The experiment in a line: Radioprotective activity in 2-Gy gamma irradiated human PBL assessed as incidence of micronuclei in binucleated cells at 3 uM treated for 2 to 19 hrs followed by compound washout measured after 72 hrs by cytochalasin-B-blocked micronucleus assay (reference value: 1.2 +/- 0.03). It counts as functional. In short, it runs like this:
as §1

For data set [4], the system named is PBL. Nature of the data set: Radioprotective activity in 2-Gy gamma irradiated human PBL assessed as frequency of micronuclei at 3 uM treated for 2 to 19 hrs followed by compound washout measured after 72 hrs by cytochalasin-B-blocked micronucleus assay relative to control. It counts as functional. In outline: as §1
The subject of data set [5] is PBL. Nature of the data set: Toxicity in 2-Gy gamma irradiated human PBL assessed as cytokinesis-block proliferation index at 3 uM treated for 2 to 19 hrs followed by compound washout measured after 72 hrs (reference value: 1.6 +/- 0.1). It counts as cell-based.
In data set [6] the test system is PBL. The experiment in a line: Radioprotective activity in 2-Gy gamma irradiated human PBL assessed as incidence of micronuclei in binucleated cells at 3.1 uM treated for 2 to 19 hrs followed by compound washout measured after 72 hrs by cytochalasin-B-blocked micronucleus assay (reference value: 1.2 +/- 0.03). Format: functional. In short, it runs like this:
as §1

Data set [7] has as its system PBL. The experiment in a line: Radioprotective activity in 2-Gy gamma irradiated human PBL assessed as incidence of micronuclei in binucleated cells at 1.5 uM treated for 2 to 19 hrs followed by compound washout measured after 72 hrs by cytochalasin-B-blocked micronucleus assay (reference value: 1.2 +/- 0.03). Format: functional. In outline:
as §1

Data set [8] has as its system PBL. The experiment in a line: Toxicity in 2-Gy gamma irradiated human PBL assessed as cytokinesis-block proliferation index at 0.8 uM treated for 2 to 19 hrs followed by compound washout measured after 72 hrs (reference value: 1.6 +/- 0.1). It counts as cell-based.
Data set [9] concerns PBL. The experiment in a line: Radioprotective activity in 2-Gy gamma irradiated human PBL assessed as frequency of micronuclei at 0.8 uM treated for 2 to 19 hrs followed by compound washout measured after 72 hrs by cytochalasin-B-blocked micronucleus assay relative to control. Format: functional. In outline:
as §1

The subject of data set [10] is PBL. The experiment in a line: Radioprotective activity in 2-Gy gamma irradiated human PBL assessed as binucleated cells with micronuclei at 0.8 uM treated for 2 to 19 hrs followed by compound washout measured after 72 hrs by cytochalasin-B-blocked micronucleus assay (reference value: 15.5 +/- 0.6%). It counts as functional. In outline: as §1
In data set [11] the test system is PBL. The experiment in a line: Toxicity in 2-Gy gamma irradiated human PBL assessed as cytokinesis-block proliferation index at 1.5 uM treated for 2 to 19 hrs followed by compound washout measured after 72 hrs (reference value: 1.6 +/- 0.1). Format: cell-based.
For data set [12], the system named is PBL. Nature of the data set: Radioprotective activity in 2-Gy gamma irradiated human PBL assessed as frequency of micronuclei at 1.5 uM treated for 2 to 19 hrs followed by compound washout measured after 72 hrs by cytochalasin-B-blocked micronucleus assay relative to control. It counts as functional. In short, it runs like this:
as §1

Data set [13] concerns PBL. Nature of the data set: Radioprotective activity in 2-Gy gamma irradiated human PBL assessed as binucleated cells with micronuclei at 3.1 uM treated for 2 to 19 hrs followed by compound washout measured after 72 hrs by cytochalasin-B-blocked micronucleus assay (reference value: 15.5 +/- 0.6%). It counts as functional. In short, it runs like this: as §1
In data set [14] the test system is PBL. Nature of the data set: Radioprotective activity in 2-Gy gamma irradiated human PBL assessed as incidence of micronuclei in binucleated cells at 0.8 uM treated for 2 to 19 hrs followed by compound washout measured after 72 hrs by cytochalasin-B-blocked micronucleus assay (reference value: 1.2 +/- 0.03). It counts as functional. In short, it runs like this: as §1

Data set [15] deals with PBL. Nature of the data set: Radioprotective activity in 2-Gy gamma irradiated human PBL assessed as incidence of micronuclei in 1000 binucleated cells at 0.8 uM treated for 2 to 19 hrs followed by compound washout measured after 72 hrs by cytochalasin-B-blocked micronucleus assay (reference value: 183 +/- 9.6). Format: functional. In short, it runs like this: as §1
Data set [16] has as its system PBL. The experiment in a line: Radioprotective activity in 2-Gy gamma irradiated human PBL assessed as binucleated cells with micronuclei at 1.5 uM treated for 2 to 19 hrs followed by compound washout measured after 72 hrs by cytochalasin-B-blocked micronucleus assay (reference value: 15.5 +/- 0.6%). It counts as functional. In short, it runs like this: as §1
The subject of data set [17] is PBL. Nature of the data set: Toxicity in 2-Gy gamma irradiated human PBL assessed as cytokinesis-block proliferation index at 3.1 uM treated for 2 to 19 hrs followed by compound washout measured after 72 hrs (reference value: 1.6 +/- 0.1). Format: cell-based.
The test system of data set [18] is PBL. Nature of the data set: Radioprotective activity in 2-Gy gamma irradiated human PBL assessed as frequency of micronuclei at 3.1 uM treated for 2 to 19 hrs followed by compound washout measured after 72 hrs by cytochalasin-B-blocked micronucleus assay relative to control. Format: functional. In short, it runs like this:
as §1

Data set [19] has as its system PBL. The experiment in a line: Radioprotective activity in 2-Gy gamma irradiated human PBL assessed as incidence of micronuclei in 1000 binucleated cells at 3.1 uM treated for 2 to 19 hrs followed by compound washout measured after 72 hrs by cytochalasin-B-blocked micronucleus assay (reference value: 183 +/- 9.6). Format: functional. In outline: as §1
Data set [20] concerns PBL. The experiment in a line: Radioprotective activity in 2-Gy gamma irradiated human PBL assessed as incidence of micronuclei in 1000 binucleated cells at 1.5 uM treated for 2 to 19 hrs followed by compound washout measured after 72 hrs by cytochalasin-B-blocked micronucleus assay (reference value: 183 +/- 9.6). Format: functional. In short, it runs like this: as §1
Data set [21] concerns PBL. Nature of the data set: Radioprotective activity in 2-Gy gamma irradiated human PBL assessed as binucleated cells with micronuclei at 4.7 uM treated for 2 to 19 hrs followed by compound washout measured after 72 hrs by cytochalasin-B-blocked micronucleus assay (reference value: 15.5 +/- 0.6%). Format: functional.
Data set [22] has as its system PBL. The experiment in a line: Radioprotective activity in 2-Gy gamma irradiated human PBL assessed as incidence of micronuclei in 1000 binucleated cells at 4.7 uM treated for 2 to 19 hrs followed by compound washout measured after 72 hrs by cytochalasin-B-blocked micronucleus assay (reference value: 183 +/- 9.6). Format: functional.
For data set [23], the system named is PBL. The experiment in a line: Radioprotective activity in 2-Gy gamma irradiated human PBL assessed as frequency of micronuclei at 4.7 uM treated for 2 to 19 hrs followed by compound washout measured after 72 hrs by cytochalasin-B-blocked micronucleus assay relative to control. Format: functional.
In data set [24] the test system is PBL. Nature of the data set: Radioprotective activity in 2-Gy gamma irradiated human PBL assessed as incidence of micronuclei in binucleated cells at 4.7 uM treated for 2 to 19 hrs followed by compound washout measured after 72 hrs by cytochalasin-B-blocked micronucleus assay (reference value: 1.2 +/- 0.03). Format: functional.
The test system of data set [25] is PBL. Nature of the data set: Toxicity in 2-Gy gamma irradiated human PBL assessed as cytokinesis-block proliferation index at 4.7 uM treated for 2 to 19 hrs followed by compound washout measured after 72 hrs (reference value: 1.6 +/- 0.1). Format: cell-based.

On to `CO[C@@]12[C@H](COC(N)=O)C3=C(C(=O)C(C)=C(N)C3=O)N1C[C@@H]1N[C@@H]12` [MITOMYCIN], for which the Activity with PBL [1] worked out at 17.9%; in the data set on PBL [2], 226.1; in the data set on PBL [3] it was 1.3; with PBL [4], 123.5%; with PBL [5] it was 1.6.
On to `COc1cc(-c2oc3cc4c(c(O)c3c(=O)c2O[C@@H]2O[C@H](CO[C@@H]3O[C@@H](C)[C@H](O)[C@@H](O)[C@H]3O)[C@@H](O)[C@H](O)[C@H]2O)OCO4)ccc1O`, for which the Activity came out at 1.2 in the data set with PBL [6]; 1.2 in the data set on PBL [7]; 1.6 in the data set on PBL [8]; 69.2% in the data set with PBL [9]; 11.2% in the data set with PBL [10]; 1.6 in the data set on PBL [11]. The Activity worked out at 71.7% in the data set on PBL [12]; 11.7% with PBL [13]; 1.2 with PBL [14]; 126.6 in the data set on PBL [15]; 10.8% in the data set with PBL [16]; 1.6 in the data set on PBL [17]. For the same compound, the Activity in the data set with PBL [18] is listed as 77.3%; with PBL [19], 141.4; with PBL [20], 131.3.
Regarding `NCCCNCCSP(=O)(O)O` [AMIFOSTINE], the Activity in the data set with PBL [21] was determined as 13.9%; with PBL [22], 166; with PBL [23], 90.7%; with PBL [24] it was 1.2; in the data set with PBL [25], 1.6.
Turning to `C[C@@H]1O[C@@H](O[C@H]2[C@H](Oc3c(-c4ccc(O)c(O)c4)oc4cc5c(c(O)c4c3=O)OCO5)O[C@H](CO)[C@@H](O)[C@@H]2O)[C@H](O)[C@H](O)[C@H]1O`, the Activity in the data set on PBL [6] was 1.2; in the data set on PBL [7], 1.3; in the data set on PBL [8], 1.7; with PBL [9] it was 98.9%; in the data set with PBL [10], 15.1%; in the data set with PBL [11] it was 1.7. The Activity in the data set on PBL [12] amounted to 97.7%; in the data set with PBL [13], 15.3%; with PBL [14], 1.2; in the data set with PBL [15], 181; in the data set with PBL [16], 14.1%; with PBL [17], 1.7. Besides, the Activity in the data set with PBL [18] was 102.2%; with PBL [19], 187; in the data set on PBL [20] it was 178.8.
With `COc1cc(-c2oc3cc4c(c(O)c3c(=O)c2O[C@@H]2O[C@H](CO)[C@@H](O)[C@H](O)[C@H]2O[C@@H]2O[C@@H](C)[C@H](O)[C@@H](O)[C@H]2O)OCO4)ccc1O`, the Activity in the data set on PBL [6] came out at 1.2; in the data set with PBL [7] it was 1.2; in the data set on PBL [8] it was 1.7; with PBL [9], 94%; in the data set with PBL [10], 14.4%; in the data set with PBL [11], 1.7. The Activity was found to be 93.4% in the data set on PBL [12]; 14.3% in the data set on PBL [13]; 1.2 in the data set on PBL [14]; 172 in the data set on PBL [15]; 14.1% in the data set with PBL [16]; 1.8 in the data set on PBL [17]. Also, the Activity in the data set with PBL [18] stood at 95.8%; with PBL [19], 175.3; with PBL [20], 170.9.

(Values after ChEMBL document CHEMBL3608301, “Phenolic Compounds from Atriplex littoralis and Their Radiation-Mitigating Activity” (J Nat Prod, 2015).)
